Assay outcomes as filed in PubChem BioAssay.
PAFAH2 FP inh: PAFAH2 (human) inhibition; Q99487; recombinant PAFAH2, FP-rhodamine activity probe, fluorescence polarization; inhibition, % at 3.39 µM; hit rate 0.99% among 340,000; AID 492956;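 active = inhibition above the mean over all tested compounds plus 3 SD, cut at about 30% in these data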;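 also: inhibitors block probe labeling of enzyme so polarization drops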
Apaf-1 inh: blocks human Apaf-1 apoptosome activity; O14727; reconstituted apoptosome caspase-3 activity, DEVD-Rh110 fluorescence; inhibition, % at 20 µM; hit rate 0.71% among 330,000; active = inhibition of at least 40% at 20 µM
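Material: reconstituted apoptosome with Apaf-1, cytochrome c, caspase-9, procaspase-3, dATP. Technique: Rh110 fluorescence intensity. Buffer or medium: pH 7.5 Hepes buffer with CHAPS, BSA, DTT. Times: 30 min plus 50 min, RT.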
PREPL inh: inhibits the human prolyl oligopeptidase-like enzyme | Q4J6C6 | recombinant PREPL, fluorescence polarization activity-based probe | inhibition, % at 5.96 µM | hit rate 0.68% among 320,000 | AID 2751; in the data active = inhibition above about 43%
PAFAH1B2 inh: PAFAH1B2 (human) inhibition | P68402 | recombinant PAFAH1B2, FP-rhodamine activity probe, fluorescence polarization | inhibition, % at 3.39 µM | hit rate 1.2% among 340,000 | AID 492953;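 active = inhibition above the mean of all tested compounds plus 3 SD, cut at about 24% in these data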
PAFAH1B3 FP inh: blocks human PAF acetylhydrolase 1B catalytic subunit 3. hit rate 0.28% among 340,000. Q15102. recombinant PAFAH1B3, FP-rhodamine probe, fluorescence polarization. AID 492972. inhibition, % at 3.39 µM;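 active = inhibition above the screen-wide average of all tested compounds plus 3 SD, cut at about 25% in these data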
pPAFAH inh: pPAFAH (human) enzyme inhibition; Q13093; recombinant pPAFAH, FP-rhodamine probe fluorescence polarization; inhibition, % at 3.39 µM; hit rate 1.5% among 330,000;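 active = inhibition above the mean inhibition across the screen plus 3 SD, cut at about 25% in these data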;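 also: inhibitors block binding of the rhodamine activity-based probe so polarization drops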
Target sequence (Q13093 whole entry, looked up): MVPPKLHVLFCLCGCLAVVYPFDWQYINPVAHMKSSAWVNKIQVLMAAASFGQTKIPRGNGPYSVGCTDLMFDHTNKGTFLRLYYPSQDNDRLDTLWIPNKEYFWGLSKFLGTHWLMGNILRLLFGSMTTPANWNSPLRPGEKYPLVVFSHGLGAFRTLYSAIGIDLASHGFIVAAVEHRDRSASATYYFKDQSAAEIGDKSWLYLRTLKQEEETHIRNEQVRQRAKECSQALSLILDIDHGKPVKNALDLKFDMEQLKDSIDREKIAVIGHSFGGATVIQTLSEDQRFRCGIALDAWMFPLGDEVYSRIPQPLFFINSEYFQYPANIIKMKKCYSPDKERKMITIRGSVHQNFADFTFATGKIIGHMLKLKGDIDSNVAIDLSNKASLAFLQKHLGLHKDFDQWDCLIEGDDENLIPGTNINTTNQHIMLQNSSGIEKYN
PAFAH2 FP conf: PAFAH2 (human) inhibition, confirmed; recombinant PAFAH2, FP-rhodamine activity probe, fluorescence polarization; shares compounds with PAFAH2 FP inh; hit rate 65% among 2,300; inhibition, % at 3.39 µM; AID 493030;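 active = mean inhibition over three repeats above a set limit taken from the earlier primary screen, cut at about 30% in these data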;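 also: inhibitor blocks binding of rhodamine activity probe so polarization falls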
Of the large screens only hits and unclear results are named; the others gave an inactive call (follow-up assays come after a bar, where shown). The list is not random: actives were taken first. Their share in the collection is about 3.5%.

Cc1ccc(-c2c(C#N)c(N)n3c(nc4ccccc43)c2C#N)cc1	PAFAH2 FP inh 46 | PAFAH2 FP conf 34
CCN(CC)S(=O)(=O)c1ccc(O)c(C(=O)OCC(=O)N2c3ccccc3CC2C)c1 (centres undefined)	PAFAH2 FP inh 75 | PAFAH2 FP conf 75
O=c1[nH]c(Cc2cccs2)nc2ccccc12	none
COc1cc2nc(N3CCN(c4cc(C)ccc4C)CC3)nc(N)c2cc1OC	none
CCS(=O)(=O)c1ccc(O)c(NC(=O)Nc2ccccc2OC)c1	PAFAH2 FP inh 47 | PAFAH2 FP conf 59
Cc1cc(C)c(NC(=O)COC(=O)c2ccc([N+](=O)[O-])s2)c(C)c1	none
Cc1ccsc1C(=O)OCC(=O)Nc1ccc(Cl)cn1	PAFAH2 FP inh 78 | PAFAH2 FP conf 48
COc1ccc(C(=O)OCn2nnc3ccccc3c2=O)cc1OC	PAFAH2 FP inh 36 | PAFAH2 FP conf 46
CCOc1ccc(S(=O)(=O)N/N=C\c2ccc3c(c2)OCO3)cc1	none (no result: PREPL inh, pPAFAH inh)
O=C(COC(=O)C1CCCC1)Nc1cccc(Cl)c1Cl	PAFAH2 FP inh 32 | PAFAH2 FP conf inactive
O=C(OCn1nnc2ccccc2c1=O)c1cccs1	PAFAH2 FP inh 47 | PAFAH2 FP conf 37
O=C1/C(=C/c2ccccn2)SC(=S)N1Nc1ncc(C(F)(F)F)cc1Cl	PAFAH2 FP inh 37 (no result: Apaf-1 inh, PREPL inh, pPAFAH inh) | PAFAH2 FP conf inactive
Cc1ccc(S(=O)(=O)n2nc(OC(=O)c3c(F)cccc3Cl)cc2N)cc1	PAFAH2 FP inh 34 | PAFAH2 FP conf inactive
Cc1ccc(S(=O)(=O)n2nc(OC(=O)c3cccc(F)c3)cc2N)cc1	none
O=C(COC(=O)c1ccc2ncsc2c1)Nc1cccc(Cl)c1	PAFAH2 FP inh 92 | PAFAH2 FP conf 77
Cc1csc(NC(=O)c2cccnc2Cl)n1	none
CC(=O)Nc1ccc(NC(=O)CC(C)n2ccnc2)cc1 (centres undefined)	PAFAH2 FP inh active | PAFAH2 FP conf inactive
O=c1cc2[nH]c3ccccc3c(=O)n2nc1-c1ccccc1	none
Cc1nc(NC(=O)COC(=O)c2ccc(CO)cc2)c(Cl)cc1Cl	PAFAH2 FP inh 44 | PAFAH2 FP conf inactive
Cc1ccc(S(=O)(=O)N2CCN(C(=O)CN(Cc3ccco3)Cc3cccs3)CC2)cc1	none (no result: Apaf-1 inh, PREPL inh, pPAFAH inh)
O=C(NC(=S)Nc1ccc2[nH]c(=O)[nH]c2c1)c1cccc(F)c1	none
CCc1ccc(NC(=O)CCCNC(=O)Cn2cnc3sc(C)c(C)c3c2=O)cc1	none
NC(=S)N/N=C/c1ccc2ccccc2c1	none
CC(=O)c1ccc(NC(=O)COC(=O)CC2CC3CCC2C3)cc1 (centres undefined)	PAFAH2 FP inh 34 | PAFAH2 FP conf inactive
COc1ccccc1NS(=O)(=O)c1ccc(O)c(C(=O)OCC(=O)N2CCc3ccccc32)c1	PAFAH2 FP inh 45 | PAFAH2 FP conf inactive
Cc1ccsc1C(=O)OCC(=O)NCc1ccc(Cl)cc1	PAFAH2 FP inh 39 | PAFAH2 FP conf 40
CCn1c(SCc2cccc(OC)c2)nc2ccccc2c1=O	none
CCN(CC)c1ccc(S(=O)(=O)N2CCOCC2)cc1NC(=O)COC(=O)/C=C/c1ccc(C)o1	PAFAH2 FP inh 38 | PAFAH2 FP conf 40
Cn1cc(C=C2C(=O)CC(C)(C)CC2=O)c2ccccc21	none
NC(=O)c1nn(-c2ccccc2)nc1NC(=O)CN1CCOCC1	none
O=C1c2cccc3cccc(c23)C(=O)N1OS(=O)(=O)c1ccc(Cl)cc1	PAFAH2 FP inh 33 | PAFAH2 FP conf 34
S=C(NCCN1CCOCC1)N/N=C/c1cccs1	none
O=C(O)/C=C/C(=O)NCCNc1ncc(C(F)(F)F)cc1Cl	PAFAH2 FP inh 54 | PAFAH2 FP conf 38
CN(CC(=O)Nc1ccccc1C(F)(F)F)C(=O)c1ccc(N2C(=O)CCC2=O)cc1	none
Cc1nc(C)c(C(=O)N/N=C/c2cc(Br)ccc2O)s1	none
CC(=O)c1ccccc1OCCOc1ncnc2sccc12	none
COc1cc(N)c(Cl)cc1C(=O)OCC(=O)NC1CCCC1	PAFAH2 FP inh 48 | PAFAH2 FP conf 34
